Results from ChEMBL document CHEMBL1146196, “Bactericidal activity and resistance development profiling of dalbavancin” (2007).
Converted amounts (≈) assume the structure as drawn. The source made the active and inactive calls. The rule behind the calls is not given here.

Experiments:
Staphylococcus aureus [1] = assay: Antimicrobial activity against methicillin-susceptible Staphylococcus aureus FB892379 by broth microdilution method; format: functional
Summary of the method: (§1)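 Clinical staphylococcal isolates from US hospitals with known resistance phenotypes.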

Enterococcus faecium [2] = assay: Antimicrobial activity against vancomycin-susceptible Enterococcus faecium FB767191
Staphylococcus aureus [3] = assay: Bacterial killing activity of methicillin-resistant Staphylococcus aureus at 8 to 32 ug/ml; format: functional
Streptococcus pyogenes [4] = assay: Bactericidal activity against Streptococcus pyogenes; format: functional
Enterococcus faecalis [5] = assay: Antimicrobial activity against vancomycin-susceptible Enterococcus faecalis FB766323; format: functional
[6] = test system: Staphylococcus epidermidis; assay: Antimicrobial activity against methicillin-resistant Staphylococcus epidermidis FB758988 by broth microdilution method; format: functional; summary of the method: as §1
Staphylococcus aureus [7] = assay: Bacterial killing activity of methicillin-susceptible Staphylococcus aureus at 8 to 32 ug/ml; format: functional
[8] = test system: Staphylococcus epidermidis; assay: Antimicrobial activity against methicillin-resistant Staphylococcus epidermidis FB896283 by broth microdilution method; format: functional; summary of the method: as §1
Enterococcus faecalis [9] = assay: Antimicrobial activity against vancomycin-susceptible Enterococcus faecalis FB766782; format: functional
Streptococcus pyogenes [10] = assay: Antimicrobial activity against erythromycin-resistant Streptococcus pyogenes FB764371 by broth microdilution method; format: functional
Summary of the method: (§2)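 Clinical US hospital isolates. The medium was supplemented with 2 to 5% lysed horse blood.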

Staphylococcus aureus [11] = assay: Antimicrobial activity against methicillin-susceptible Staphylococcus aureus FB1050986 by broth microdilution method; format: functional; summary of the method: as §1
Staphylococcus aureus [12] = assay: Antimicrobial activity against methicillin-resistant Staphylococcus aureus FB1065524 by broth microdilution method; format: functional; summary of the method: as §1
Staphylococcus aureus [13] = assay: Antimicrobial activity against methicillin-resistant Staphylococcus aureus FB1051634 by broth microdilution method; format: functional; summary of the method: as §1
Enterococcus faecium [14] = assay: Antimicrobial activity against vancomycin-susceptible Enterococcus faecium FB769334
Streptococcus pyogenes [15] = assay: Antimicrobial activity against erythromycin-susceptible Streptococcus pyogenes FB1041626 by broth microdilution method; format: functional; summary of the method: as §2
Streptococcus pyogenes [16] = assay: Antimicrobial activity against erythromycin-susceptible Streptococcus pyogenes FB1041775 by broth microdilution method; format: functional
Staphylococcus aureus [17] = assay: Antimicrobial activity against vancomycin-intermediate Staphylococcus aureus FB988644; format: functional
Staphylococcus aureus [18] = assay: Bacterial killing activity of vancomycin-intermediate Staphylococcus aureus at 8 to 32 ug/ml; format: functional
[19] = test system: Staphylococcus epidermidis; assay: Antimicrobial activity against methicillin-resistant Staphylococcus epidermidis FB750345 by broth microdilution method; format: functional; summary of the method: as §1
[20] = test system: Staphylococcus haemolyticus; assay: Antimicrobial activity against Staphylococcus haemolyticus FB954177 by broth microdilution method; format: functional
[21] = test system: Staphylococcus haemolyticus; assay: Antimicrobial activity against Staphylococcus haemolyticus FB953975 by broth microdilution method; format: functional
Staphylococcus aureus [22] = assay: Bacterial killing activity of methicillin-resistant Staphylococcus aureus at 0.25 ug/ml; format: functional, organism-based
Summary of the method: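 Time-kill per CLSI with a starting inoculum of approximately 10^7 CFU/ml. Dalbavancin was tested at 0.25, 1, 4 and 16 µg/ml, chosen to reflect free plasma levels plus a lower level. Viable counts were taken over 24 h and reported as log10 decrease.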

Streptococcus pyogenes [23] = assay: Bacterial killing activity of Streptococcus pyogenes at 0.25 ug/ml; format: functional
Summary of the method: (§3)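 CLSI time-kill in medium with 2 to 5% lysed horse blood; starting inoculum approximately 10^7 CFU/ml; dalbavancin at 0.25, 1, 4 and 16 µg/ml; viable counts followed to 24 h, killing expressed as log10 decrease.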

Staphylococcus aureus [24] = assay: Bacterial killing activity of methicillin-susceptible Staphylococcus aureus at 0.25 ug/ml; format: functional, organism-based
Summary of the method: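 Time-kill per CLSI; inoculum approximately 10^7 CFU/ml; dalbavancin at 0.25, 1, 4 and 16 µg/ml; viable counts after 24 h exposure, expressed as log10 reduction.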

Streptococcus pyogenes [25] = assay: Bacterial killing activity of Streptococcus pyogenes at >=1 ug/ml; format: functional; summary of the method: as §3

SMILES	MBC (Staphylococcus aureus [1])	MBC (Enterococcus faecium [2])	MBC (Enterococcus faecalis [5])	MBC [6]	MBC [8]	MBC (Enterococcus faecalis [9])	MBC (Streptococcus pyogenes [10])	MBC (Staphylococcus aureus [11])	MBC (Staphylococcus aureus [12])	MBC (Staphylococcus aureus [13])	MBC (Enterococcus faecium [14])	MBC (Streptococcus pyogenes [15])	MBC (Streptococcus pyogenes [16])	MBC (Staphylococcus aureus [17])	MBC [19]	MBC [20]	MIC [20]	MBC [21]	MIC [21]	further results
CN[C@H](CC(C)C)C(=O)N[C@H]1C(=O)N[C@@H](CC(N)=O)C(=O)N[C@H]2C(=O)N[C@H]3C(=O)N[C@H](C(=O)N[C@H](C(=O)O)c4cc(O)cc(O)c4-c4cc3ccc4O)[C@H](O)c3ccc(c(Cl)c3)Oc3cc2cc(c3O[C@@H]2O[C@H](CO)[C@@H](O)[C@H](O)[C@H]2O[C@H]2C[C@](C)(N)[C@H](O)[C@H](C)O2)Oc2ccc(cc2Cl)[C@H]1O [VANCOMYCIN]	1 µg/mL (≈ 0.69 µM)	> 32 µg/mL	> 32 µg/mL	2 µg/mL (≈ 1.38 µM)	2 µg/mL (≈ 1.38 µM)	> 32 µg/mL	0.5 µg/mL (≈ 0.345 µM)	2 µg/mL (≈ 1.38 µM)	1 µg/mL (≈ 0.69 µM)	1 µg/mL (≈ 0.69 µM)	16 µg/mL (≈ 11 µM)	0.5 µg/mL (≈ 0.345 µM)	> 2 µg/mL	8 µg/mL (≈ 5.52 µM)	2 µg/mL (≈ 1.38 µM)	> 32 µg/mL	1 µg/mL (≈ 0.69 µM)	4 µg/mL (≈ 2.76 µM)	4 µg/mL (≈ 2.76 µM)	Log10 cfu (Staphylococcus aureus [3]): >=3; Log10 cfu (Streptococcus pyogenes [4]): <2; Log10 cfu (Staphylococcus aureus [7]): >=3; Log10 cfu (Staphylococcus aureus [18]): >=3
CN[C@H]1C(=O)N[C@@H]2Cc3ccc(cc3)Oc3cc4cc(c3O[C@@H]3O[C@H](C(=O)O)[C@@H](O)[C@H](O)[C@H]3NC(=O)CCCCCCCCC(C)C)Oc3ccc(cc3Cl)[C@@H](O)[C@@H]3NC(=O)[C@H](NC(=O)[C@@H]4NC(=O)[C@@H](NC2=O)c2cc(cc(O)c2Cl)Oc2cc1ccc2O)c1ccc(O)c(c1)-c1c(O[C@H]2O[C@H](CO)[C@@H](O)[C@H](O)[C@@H]2O)cc(O)cc1[C@@H](C(=O)NCCCN(C)C)NC3=O [DALBAVANCIN]	0.06 µg/mL (≈ 0.033 µM)	2 µg/mL (≈ 1.1 µM)	8 µg/mL (≈ 4.4 µM)	0.06 µg/mL (≈ 0.033 µM)	0.03 µg/mL (≈ 0.0165 µM)	4 µg/mL (≈ 2.2 µM)	0.008 µg/mL (≈ 0.0044 µM)	1 µg/mL (≈ 0.55 µM)	0.5 µg/mL (≈ 0.275 µM)	0.06 µg/mL (≈ 0.033 µM)	2 µg/mL (≈ 1.1 µM)	0.008 µg/mL (≈ 0.0044 µM)	0.25 µg/mL (≈ 0.138 µM)	2 µg/mL (≈ 1.1 µM)	0.06 µg/mL (≈ 0.033 µM)	0.12 µg/mL (≈ 0.0661 µM)	0.03 µg/mL (≈ 0.0165 µM)	0.25 µg/mL (≈ 0.138 µM)	0.12 µg/mL (≈ 0.0661 µM)	MIC (Staphylococcus aureus [1]): 0.06 µg/mL (≈ 0.033 µM); MIC (Enterococcus faecium [2]): 0.03 µg/mL (≈ 0.0165 µM); Activity (Staphylococcus aureus [22]): Active; Log10 cfu (Streptococcus pyogenes [23]): >3; MIC (Enterococcus faecalis [5]): 0.03 µg/mL (≈ 0.0165 µM); MIC [6]: 0.06 µg/mL (≈ 0.033 µM); MIC [8]: 0.03 µg/mL (≈ 0.0165 µM); MIC (Enterococcus faecalis [9]): 0.06 µg/mL (≈ 0.033 µM); MIC (Streptococcus pyogenes [10]): 0.008 µg/mL (≈ 0.0044 µM); MIC (Staphylococcus aureus [11]): 0.06 µg/mL (≈ 0.033 µM); MIC (Staphylococcus aureus [12]): 0.06 µg/mL (≈ 0.033 µM); MIC (Staphylococcus aureus [13]): 0.06 µg/mL (≈ 0.033 µM); MIC (Enterococcus faecium [14]): 0.015 µg/mL (≈ 0.00826 µM); Activity (Staphylococcus aureus [24]): Active; MIC (Streptococcus pyogenes [15]): 0.008 µg/mL (≈ 0.0044 µM); MIC (Streptococcus pyogenes [16]): 0.008 µg/mL (≈ 0.0044 µM); MIC (Staphylococcus aureus [17]): 1 µg/mL (≈ 0.55 µM); Log10 cfu (Streptococcus pyogenes [25]): 5; MIC [19]: 0.06 µg/mL (≈ 0.033 µM)
